Measured values: ChEMBL document CHEMBL1781919, “Synthesis and anticonvulsant properties of 1-(amino-N-arylmethanethio)-3-(1-substituted benzyl-2, 3-dioxoindolin-5-yl) urea derivatives” (Eur J Med Chem, 2011)
The source made the active and inactive calls. No cut-off for these calls is given here.

Key:
[1] = test system: Mus musculus; experiment: Neurotoxicity in mouse assessed as minimum motor impairment at 30 mg/kg, ip after 0.5 hrs by rotarod test; format: toxicity, organism-based; parameters: dose 30 mg/kg, route intraperitoneal; conditions: in vivo
In short: (§1)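 Rotorod test for minimal motor impairment in mice given 30, 100 or 300 mg/kg i.p. at 0.01 mL/g, using sets of one, three and one animals, at 0.5 h and 4.0 h. Animals are observed at each dose and time. Score is N/F, the number showing toxicity over the number tested.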

[2] = test system: Mus musculus; experiment: Anticonvulsant activity in mouse assessed as protection against maximal electroshock-induced seizures at 300 mg/kg, ip after 4 hrs; format: functional, organism-based; parameters: dose 300 mg/kg
In short: (§2)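 Mouse Test 1: i.p. dosing at 0.01 mL/g. Sets of one, three and one animals receive 30, 100 and 300 mg/kg respectively, each tested at 0.5 h and 4.0 h. Score is N/F, the number of animals protected over the number tested. Screening performed by NINDS following the ADD program protocol.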

[3] = test system: Mus musculus; experiment: Anticonvulsant activity in mouse assessed as protection against subcutaneous pentylenetetrazole-induced seizures at 100 mg/kg, ip after 0.5 hrs; format: functional, organism-based; parameters: dose 100 mg/kg
[4] = test system: Mus musculus; experiment: Anticonvulsant activity in mouse assessed as protection against subcutaneous pentylenetetrazole-induced seizures at 30 mg/kg, ip after 4 hrs; format: functional, organism-based; parameters: dose 30 mg/kg
[5] = test system: Mus musculus; experiment: Neurotoxicity in mouse assessed as minimum motor impairment at 100 mg/kg, ip after 4 hrs by rotarod test; format: toxicity, organism-based; parameters: dose 100 mg/kg, route intraperitoneal; conditions: in vivo; in short: as §1
[6] = test system: Mus musculus; experiment: Anticonvulsant activity in mouse assessed as protection against maximal electroshock-induced seizures at 100 mg/kg, ip after 4 hrs; format: functional, organism-based; parameters: dose 100 mg/kg; in short: as §2
[7] = test system: Mus musculus; experiment: Neurotoxicity in mouse assessed as minimum motor impairment at 100 mg/kg, ip after 0.5 hrs by rotarod test; format: toxicity, organism-based; parameters: dose 100 mg/kg, route intraperitoneal; conditions: in vivo; in short: as §1
[8] = test system: Mus musculus; experiment: Neurotoxicity in mouse assessed as minimum motor impairment at 300 mg/kg, ip after 4 hrs by rotarod test; format: toxicity, organism-based; parameters: dose 300 mg/kg, route intraperitoneal; conditions: in vivo; in short: as §1
[9] = test system: Mus musculus; experiment: Anticonvulsant activity in mouse assessed as protection against maximal electroshock-induced seizures at 300 mg/kg, ip after 0.5 hrs; format: functional, organism-based; parameters: dose 300 mg/kg; in short: as §2
[10] = test system: Mus musculus; experiment: Anticonvulsant activity in mouse assessed as protection against maximal electroshock-induced seizures at 100 mg/kg, ip after 0.5 hrs; format: functional, organism-based; parameters: dose 100 mg/kg; in short: as §2
[11] = test system: Mus musculus; experiment: Anticonvulsant activity in mouse assessed as protection against maximal electroshock-induced seizures at 30 mg/kg, ip after 4 hrs; format: functional, organism-based; parameters: dose 30 mg/kg; in short: as §2
[12] = Octanol-phosphate buffer partition coefficient, log P of the compound; format: physicochemical
In short: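 Octanol and phosphate buffer partition run at room temperature (29 °C). After separation, the phases are membrane-filtered and drug in the aqueous phase is measured by UV. PC = (Ct − Ca)/Ca, where Ct is total drug concentration and Ca is aqueous-phase concentration.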

[13] = test system: Mus musculus; experiment: Anticonvulsant activity in mouse assessed as protection against subcutaneous pentylenetetrazole-induced seizures at 300 mg/kg, ip after 0.5 hrs; format: functional, organism-based; parameters: dose 300 mg/kg
[14] = test system: Mus musculus; experiment: Anticonvulsant activity in mouse assessed as protection against maximal electroshock-induced seizures at 30 mg/kg, ip after 0.5 hrs; format: functional, organism-based; parameters: dose 30 mg/kg; in short: as §2
[15] = test system: Mus musculus; experiment: Anticonvulsant activity in mouse assessed as protection against subcutaneous pentylenetetrazole-induced seizures at 100 mg/kg, ip after 4 hrs; format: functional, organism-based; parameters: dose 100 mg/kg
[16] = test system: Mus musculus; experiment: Anticonvulsant activity in mouse assessed as protection against subcutaneous pentylenetetrazole-induced seizures at 30 mg/kg, ip after 0.5 hrs; format: functional, organism-based; parameters: dose 30 mg/kg
[17] = test system: Mus musculus; experiment: Neurotoxicity in mouse assessed as minimum motor impairment at 30 mg/kg, ip after 4 hrs by rotarod test; format: toxicity, organism-based; parameters: dose 30 mg/kg, route intraperitoneal; conditions: in vivo; in short: as §1
[18] = test system: Mus musculus; experiment: Anticonvulsant activity in mouse assessed as protection against subcutaneous pentylenetetrazole-induced seizures at 300 mg/kg, ip after 4 hrs; format: functional, organism-based; parameters: dose 300 mg/kg
[19] = test system: Mus musculus; experiment: Neurotoxicity in mouse assessed as minimum motor impairment at 300 mg/kg, ip after 0.5 hrs by rotarod test; format: toxicity, organism-based; parameters: dose 300 mg/kg, route intraperitoneal; conditions: in vivo; in short: as §1

| logP [12] | SMILES | Activity [1] | Activity [2] | Activity [3] | Activity [4] | Activity [5] | Activity [6] | Activity [7] | Activity [8] | Activity [9] | Activity [10] | Activity [11] | Activity [13] | Activity [14] | Activity [15] | Activity [16] | Activity [17] | Activity [18] | Activity [19] |
| --- | --- | --- | --- | --- | --- | --- | --- | --- | --- | --- | --- | --- | --- | --- | --- | --- | --- | --- | --- |
| 3.24 | COc1ccc(NC(=S)NC(=O)Nc2ccc3c(c2)C(=O)C(=O)N3Cc2ccccc2Cl)cc1 | Non-toxic | inactive | inactive | inactive | Non-toxic | inactive | Non-toxic | Non-toxic | inactive | inactive | inactive | inactive | inactive | inactive | inactive | Non-toxic | inactive | Non-toxic |
| 3.98 | O=C(NC(=S)Nc1ccccc1Cl)Nc1ccc2c(c1)C(=O)C(=O)N2Cc1ccccc1Cl | Non-toxic | inactive | inactive | inactive | Non-toxic | inactive | Non-toxic | Non-toxic | inactive | inactive | inactive | inactive | inactive | inactive | inactive | Non-toxic | inactive | Non-toxic |
| 3.72 | Cc1cccc(NC(=S)NC(=O)Nc2ccc3c(c2)C(=O)C(=O)N3Cc2ccccc2Cl)c1 | Non-toxic | Active | inactive | inactive | Non-toxic | inactive | Non-toxic | Non-toxic | inactive | inactive | inactive | inactive | inactive | inactive | inactive | Non-toxic | Active | Non-toxic |
